Rpn11 block = Rpn11 (human) deubiquitinase inhibition; O00487; human 26S proteasome, Ub4-pepOG fluorescence polarization; 20S core pre-blocked with epoxomicin; inhibition, % at 20 µM; hit rate 0.59% among 360,000;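 active = inhibition at 20 µM, scaled to each plate's controls, above about 33%, limit read from the data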
Target sequence (O00487 whole entry, looked up): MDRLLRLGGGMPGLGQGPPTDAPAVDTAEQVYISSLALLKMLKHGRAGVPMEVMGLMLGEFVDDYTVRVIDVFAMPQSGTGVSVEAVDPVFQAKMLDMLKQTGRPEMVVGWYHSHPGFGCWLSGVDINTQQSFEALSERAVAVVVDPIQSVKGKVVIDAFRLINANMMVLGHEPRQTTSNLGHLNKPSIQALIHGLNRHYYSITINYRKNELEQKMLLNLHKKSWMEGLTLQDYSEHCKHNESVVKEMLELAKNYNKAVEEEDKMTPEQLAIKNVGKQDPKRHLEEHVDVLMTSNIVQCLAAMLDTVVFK
DNMT1 inh = inhibitors of human DNMT1; DNMT1 molecular beacon, Hinp1I cleavage, fluorescence; P26358; hit rate 0.83% among 360,000; inhibition (reported as % activation of signal), % at 10 µM; in the data active = inhibition above about 50%
SUMO1-SIM PPI = alters human SUMO1 binding to SIM partners; P63165; SUMO1 binding to a labelled peptide, TR-FRET, 1 h; hit rate 0.33% among 360,000; AID 602429; inhibition, % at 20 µM; in the data active = inhibition above about 37%
MT1-MMP act inh = inhibitors of human MT1-MMP activation; GFP/RFP ratio change, % at 20 µM; P50281; hit rate 0.061% among 360,000; HT1080 RFP-PRO-GFP cells, GFP/RFP ratio fluorescence, overnight; percent of plate control window, DMSO zero;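 active = GFP/RFP ratio change of at least 30% with cell ATP level not reduced by more than half and red fluorescence within 50% of control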
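Assay system: HT1080 RFP-PRO-GFP cells | Dosing: 20 µM single dose, 1% DMSO | Incubation: Cells overnight before dosing, compound overnight, 37 °C, 5% CO2 | Evaluation: GFP/RFP fluorescence ratio | Control set: DMSO-only wells and HT1080 RFP-L50D-GFP cell wells as references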
SKN-1 block = blocks SKN-1 activity in C. elegans; inhibition, % at 21.8 µM; C. elegans VP596 Pgst-4::GFP/RFP ratio, acrylamide-induced, 24 h; AID 624304; hit rate 0.49% among 360,000;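 active = interference check ratio from 0.5 to 1.5 plus GFP to RFP signal ratio inhibition reaching or exceeding a fixed threshold, cut at about 30% in these data, passing the limit was not always enough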
CSN deneddyl inh = CSN deneddylation inhibition | Q92905 | Purified CSN, SCF-Nedd8-OG deneddylation, fluorescence polarization | inhibition, % at 12.5 µM | hit rate 0.38% among 360,000;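 active = pattern-corrected inhibition above about 35%, with an unprinted fluorescence ratio check between 0.5 and 1.5, limit read from the data, passing the limit was not always enough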
Target sequence (Q92905 whole entry, looked up, one chain of several): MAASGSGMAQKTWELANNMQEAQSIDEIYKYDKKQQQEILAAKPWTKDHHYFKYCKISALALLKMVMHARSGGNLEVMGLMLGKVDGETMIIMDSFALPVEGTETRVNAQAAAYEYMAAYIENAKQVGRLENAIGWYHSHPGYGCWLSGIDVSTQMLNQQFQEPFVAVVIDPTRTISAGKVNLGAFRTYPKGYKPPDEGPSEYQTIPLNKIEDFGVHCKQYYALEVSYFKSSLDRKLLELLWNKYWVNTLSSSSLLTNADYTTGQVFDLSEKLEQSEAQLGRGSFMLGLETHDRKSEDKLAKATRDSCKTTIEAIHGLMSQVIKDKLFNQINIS
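Material: purified human Csn5 enzyme expressed in HEK293T cells / Medium: Tris buffer pH 7.5, NaCl, DTT, Tween-20, trehalose, ovalbumin / Compound dosing: 12.5 µM single point / Schedule: 90 min incubation of compound, enzyme and substrate at room temperature / Signal: fluorescence polarization of the substrate / Control set: no-enzyme wells high, enzyme-with-substrate wells low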
Hits are given with their value; 0 = inactive; - = no result shown; + = active, no number. The list is not random: actives were taken first. Their share in the collection is about 2.3%.

SMILES | Rpn11 block | DNMT1 inh | SUMO1-SIM PPI | MT1-MMP act inh | SKN-1 block | CSN deneddyl inh
COc1ccc(CC(=O)NCc2ccc3c(c2)cc(C)n3C)cc1 | 0 | 0 | 0 | - | 50 | 0
CCOC(=O)c1c(NC(=O)Cc2ccccc2)sc2c1CCN(C)C2 | 0 | 0 | 0 | 0 | 0 | 0
CC1(C)CC[C@]2(C(=O)O)CC[C@]3(C)C(=CCC4[C@@]5(C)CC[C@H](O)C(C)(C)C5CC[C@]43C)C2C1 (stereo partly specified) | 0 | 77.8 | 0 | 0 | 0 | 0
O=C(COC(=O)CNC(=O)c1ccc(F)cc1)Nc1cccc(S(=O)(=O)N2CCCC2)c1 | 0 | 0 | 0 | 0 | 0 | 0
CCN(CC)c1ccc(/C=N/NC(=O)c2ccco2)cc1 | 0 | 0 | 0 | 0 | 0 | 0
COc1ccc(C(C)=O)cc1CN1C(=O)C(C)ON=C1c1cccc(C(F)(F)F)c1 (stereo unspecified) | 0 | 0 | 0 | 0 | 35 | 0
c1ccc2c(c1)Sc1cnccc1N2CC1CO1 (stereo unspecified) | 0 | 0 | 0 | 0 | 0 | 0
COc1cc2c(cc1OC)CN(c1nc(-c3cccnc3)nc3ccccc13)CC2 | 0 | 0 | 0 | 0 | 0 | 37
O=C(/C=C\Nc1cccc(F)c1)c1cccs1 | 0 | 0 | 0 | 0 | 69.1 | 0
O=C(c1ccc([N+](=O)[O-])cc1)N1CCN(C(=O)c2ccco2)CC1 | 0 | 0 | 0 | 0 | 0 | 0
Cc1ccc(-c2nnc(-c3ccc4c(c3)OCO4)o2)cc1 | 0 | 0 | 68 | 0 | 0 | 0
CS(=O)(=O)N(CC(=O)N1CCOCC1)c1ccc(Cl)cc1 | 0 | 0 | 0 | 0 | 0 | 0
CCCCN(C)C1=CC2=CC(=C(C#N)C#N)CCC2CC1 (stereo unspecified) | - | + | 0 | 0 | 0 | 0
c1ccc(C2=NN(c3ccccc3)CC2)cc1 | 0 | 0 | 0 | 0 | 0 | 0
CO[C@@H]1CN(C)C(=O)c2cc(NC(=O)Nc3cc(F)ccc3F)ccc2OC[C@H](C)N(C(=O)c2cnccn2)C[C@@H]1C | - | - | 0 | 0 | 0 | 0
Cc1ccc(/C=C/C(=O)c2c(C)cc(C)[nH]c2=O)cc1 | 0 | 0 | 0 | 0 | 0 | 0
O=C1NC(=S)S/C1=C\c1ccc(SCc2ccco2)o1 | 182 | 103 | 83 | 0 | 0 | 0
CC(C)N1CCC(C)(C(=O)Nc2ccccc2Oc2ccccc2)C1 (stereo unspecified) | 0 | 0 | 0 | 0 | 0 | 0
CN(C)CCCn1c2c3ccccc3ccc2c2oc(=O)c3ccccc3c21 | 0 | 77.2 | 0 | 0 | 0 | 0
O=C(Nc1ccc(N2CCOCC2)cc1N1CCOCC1)c1ccc([N+](=O)[O-])cc1 | 0 | 0 | 0 | 0 | 0 | 74
C=CCOc1c(Cl)cc(CNCCC)cc1Cl | 0 | 0 | 0 | 0 | 0 | 0
Cc1cc(C)c(S(=O)(=O)Nc2nccs2)c(C)c1 | 0 | 0 | 43 | 0 | 0 | 0
Cn1c(=Nc2ccc(N3CCOCC3)cc2)ccc2ccccc21 | 0 | 0 | 0 | 0 | 0 | 0
CCOC(=O)NCc1ccc2c(c1)cc(C)n2C | 0 | 0 | 0 | 0 | 52 | 0
Nc1ccc2c(c1)Cc1cc([N+](=O)[O-])ccc1-2 | 0 | 0 | 0 | 0 | 0 | 0
SMILES | Rpn11 block | DNMT1 inh | SUMO1-SIM PPI | MT1-MMP act inh | SKN-1 block | CSN deneddyl inh
CCCS(=O)(=O)NC(=O)C1(C)CCCN(C(=O)c2ccc3c(c2)OCO3)C1 (stereo unspecified) | 0 | 0 | 0 | 0 | 0 | 0
Cc1cccn2c(=O)c(/C=N/O)c(Nc3ccccc3F)nc12 | 0 | 0 | 52 | 0 | 0 | 0
O=C(/C=C/Nc1ccc(F)cc1F)c1ccco1 | 0 | 0 | 0 | 0 | 45 | 0
COc1ccc(C(=O)N2CCC(C)(C(=O)NS(=O)(=O)C3CC3)C2)cc1 (stereo unspecified) | 0 | 0 | 0 | 0 | 0 | 0
COc1cc(C(=O)C(=O)N2CCN(c3ccccc3)CC2)cc2ccccc12 | - | - | 0 | 0 | 0 | 0
Cc1oc2c(C)c3oc(=O)c(CCC(=O)O)c(C)c3cc2c1-c1ccccc1 | 0 | 0 | 38 | 0 | 0 | 0
Fc1cccc(Cc2c(C3CCCCC3)nc3c4ccccc4ccn23)c1 | - | - | 0 | 0 | 0 | 0
CCc1ccc(N=C2NC(=O)/C(=C/c3cc(OC)c(OC)c(OC)c3)S2)cc1 | 0 | 0 | 0 | 0 | 0 | 0
COc1cc(/C=C2\CCC/C(=C\c3ccc(O)c(OC)c3)C2=O)ccc1O | 0 | 0 | 0 | 0 | 0 | 0
CC(=O)C1=C(C)NC(SCC(=O)c2cc(Cl)ccc2Cl)=C(C#N)C1c1ccco1 (stereo unspecified) | 47.4 | 0 | 0 | 0 | 0 | 0
Cc1cc(C)c2nc(/N=C(\N)NC(=O)c3ccccc3)nc(C)c2c1 | 0 | 0 | 0 | 0 | 0 | 0
CCOC(=O)C1(C)CCCN(C(=O)Cc2ccc3ccccc3c2)C1 (stereo unspecified) | 0 | 0 | 0 | 0 | 0 | 0
CCOC(=O)C(=Cc1ccc(-c2ccsc2C(=O)OC)o1)C(=O)OCC | 0 | 0 | 0 | 0 | 0 | 118
CC1=NOC(=O)/C1=C\c1ccc(-c2ccc(Cl)cc2Cl)o1 | 0 | 91.3 | 53.3 | 0 | 0 | 0
O=C(O)CCCNc1cc(N2CCN(C(=O)c3ccco3)CC2)c2noc3c2c1C(=O)c1ccccc1-3 | - | 0 | 54 | 0 | 0 | 0
COc1ccc(CC(=O)N2CCCC(C)C2)cc1 (stereo unspecified) | 0 | 0 | 0 | 0 | 37 | 0
COC(=O)c1[nH]c2ccccc2c1NC(=O)C(C)N1CCN(C(=O)c2ccco2)CC1 (stereo unspecified) | 0 | 0 | 0 | 0 | 0 | 0
CCOC(=O)c1cc2c(=O)n3ccccc3nc2n(Cc2ccc(Cl)cc2)c1=N | - | 0 | 0 | 0 | 0 | 42
COC(=O)[C@@]12C[C@@H](CC(=O)N3CCOCC3)C(=O)N(Cc3ccco3)C1=CCC(C)(C)C2 | - | - | 0 | 0 | 0 | 0
N#C/C(=C\c1cccc(O)c1)C(=O)N1CCCCC1 | 0 | 0 | 0 | 0 | 0 | 0
O=C(Nc1c2ccccc2nc2ccccc12)C(Cl)(Cl)Cl | 0 | 51.2 | 0 | 0 | 0 | 0
COC(=O)c1cccc(NC(=O)Cc2coc3cc(OC)ccc23)c1 | 0 | 0 | 0 | 0 | 0 | 0
NC(=O)CC(NC(=O)Cc1ccc(Br)cc1)c1ccc(NC2CCN(Cc3ccccc3)CC2)c([N+](=O)[O-])c1 (stereo unspecified) | 0 | 0 | 0 | 0 | 0 | 53.2
COc1cc(C)ccc1S(=O)(=O)NC(=O)Cn1nnc(COc2ccc3c(c2)CCCC3)c1C | 0 | 0 | 0 | 0 | 0 | 0
Fc1cccc(CSc2ccc(-c3ccco3)nn2)c1 | 0 | 0 | 0 | 0 | 49 | 0
COC(=O)C(=Cc1ccc(-c2ccsc2C(=O)OC)o1)C(=O)OC | 0 | 0 | 0 | 0 | 0 | 0
CC(C)(C)S(=O)N1Cc2cc(C(=O)NCc3ccc(Oc4ccccc4)cc3)nc(-c3cccc(-c4cc5ccccc5o4)c3)c2[C@@H]1CCO (stereo partly specified) | 0 | 0 | 0 | 0 | 0 | 0
CCOC(=O)Cc1cc(=O)n(-c2nc3ccccc3s2)[nH]1 | 0 | 0 | 38 | 0 | 0 | 0
O=C(c1cnn2c(C(F)(F)F)cc(-c3ccc4c(c3)OCO4)nc12)N1CCCCC1 | 0 | 0 | 0 | 0 | 0 | 0
COc1ccccc1NC(=O)Cn1nnc(-c2ccccc2NC(=O)c2cccs2)n1 | 0 | 0 | 0 | 0 | 0 | 37

Screening results from PubChem.
